The nature of series [1]: Human liver microsome stability / intrinsic clearance. It is filed as in vitro ADME. To be noted: for CLint scaled: human, liver microsomes.
A short description of series [2]: Mouse liver microsome stability / intrinsic clearance. Type of series: in vitro ADME. To be noted: for CLint scaled: mouse, liver microsomes.
Series [3] is described as follows: Human plasma protein binding. The settings on record: fraction unbound. It is filed as in vitro ADME.
A short description of another series: Metabolite ID study. Type of series: in vitro ADME.
Another series deals with 6-OHDA mouse model. To be noted: 6-OHDA mouse model ref 13; cited from earlier work.
The subject of series [4] is other dopamine receptors (D1-3,5). The series can be described thus: Binding at other dopamine receptors. More on the design: species or system human. Summed up: (§1)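 Ki from competitive inhibition of radioligand binding in membranes from HEK293 cells stably expressing the human receptor. [3H]N-methylspiperone was used for D2R, D3R and D4R, and [3H]SCH23390 for D1R and D5R.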

Another series addresses T1, hD4R (Homo sapiens, UniProt P21917).
T1 sequence (P21917 1-419): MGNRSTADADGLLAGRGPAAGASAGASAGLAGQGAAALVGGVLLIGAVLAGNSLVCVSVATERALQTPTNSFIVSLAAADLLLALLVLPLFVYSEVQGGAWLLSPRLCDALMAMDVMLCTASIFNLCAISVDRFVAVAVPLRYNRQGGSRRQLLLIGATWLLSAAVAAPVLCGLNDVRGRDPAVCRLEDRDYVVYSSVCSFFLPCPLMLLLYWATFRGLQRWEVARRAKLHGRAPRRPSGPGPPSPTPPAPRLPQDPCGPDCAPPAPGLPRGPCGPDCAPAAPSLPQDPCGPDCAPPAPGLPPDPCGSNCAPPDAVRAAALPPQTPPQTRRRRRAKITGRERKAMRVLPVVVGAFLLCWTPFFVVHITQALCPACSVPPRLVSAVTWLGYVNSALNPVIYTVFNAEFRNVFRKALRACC
The series can be described thus: D4R competitive radioligand binding. In a few lines: as §1

A short description of the next series: In vivo rat cassette PK. To be noted: iv, 0.25 mg/kg.
The nature of the next series: Mouse plasma stability. It is filed as in vitro ADME.

This is an account of results in PMC8966054 (Bioorganic & medicinal chemistry letters, 2022).

As for `COc1ccc(CN2CCO[C@H](COc3ccccc3)C2)cc1F` [Compound 1, reference compound], the “Human liver microsome stability” value in [1] is listed as “highly unstable”. Also, in series [2], the “Mouse liver microsome stability” value is listed as “highly unstable” and the CLint scaled (usually the capacity of the preparation to metabolise the compound, expressed as a volume cleared per time) worked out at 2130 mL/min/kg. The “Plasma Protein Binding (%fu) hPPB” value in series [3] is 3.1 %fu. The “Major metabolic liability (metabolite ID)” value in “Metabolite ID study” is given as “N-dealkylation”. The “Dyskinesia AIM (abnormal involuntary movement) scores” value with 6-OHDA mouse model is “dose-dependent reduction”.
Consider `COc1ccc(CN2CCC[C@H](OCc3cccc(F)c3)C2)cc1F` [Compound 8a], for which the “Selectivity against the other dopamine receptors” value (“Selectivity” below) in series [4] is “selective”.
For `COc1ccc(CN2CCC[C@H](OCc3ccc(F)c(F)c3)C2)cc1F` [Compound 8b], the CLint scaled worked out at 272 mL/min/kg in series [1] and 1260 mL/min/kg in series [2].
Regarding `COc1ccc(CN2CCC[C@@H](OCc3ccc(F)c(C)c3)C2)cc1F` [Compound 8d], the “Fold less active, (R)-enantiomer vs (S)-enantiomer at D4” value at hD4R worked out at 15 fold.
With `Fc1ccc(CO[C@H]2CCCN(Cc3cn4ccccc4n3)C2)cc1F` [Compound 8i], the CLint scaled in series [1] came out at 689 mL/min/kg; in series [2], 1400 mL/min/kg.
With `Fc1cccc(CO[C@H]2CCCN(Cc3ncn4ccccc34)C2)c1` [Compound 8n], at hD4R, the “D4 activity” value was “much less active or inactive”.
For `Fc1ccc(CO[C@H]2CCCN(Cc3ncn4ccccc34)C2)cc1F` [Compound 8o], the values for the intrinsic clearance (CLint scaled) in series [1] and in [2] were 622 mL/min/kg and 5370 mL/min/kg, respectively.
For `FC(F)(F)Oc1cccc(CO[C@H]2CCCN(Cc3ncc4ccccn34)C2)c1` [Compound 8q], the “D4 activity” value at hD4R was “much less active or inactive”.
For the molecule `Cc1cccc(CO[C@H]2CCCN(Cc3ncc4ccccn34)C2)n1` [Compound 8r], on hD4R, the “D4 activity” value was “much less active or inactive”.
With `Fc1cccc(COC2CCN(Cc3cn4ccccc4n3)CC2)c1` [Compound 9a], the “Fold improvement of D4 activity vs 3-O-derivative” value on hD4R came out at 10 fold. Further, in [1], the “Human liver microsome stability” value is “stable” and the CLint scaled was below 23.1 mL/min/kg. In addition, in [2], the “Mouse liver microsome stability” value is given as “modestly stable” and the intrinsic metabolic clearance (CLint scaled) was found to be 380 mL/min/kg.
Regarding `Fc1ccc(COC2CCN(Cc3cn4ccccc4n3)CC2)cc1F` [Compound 9b], in [1], the “Human liver microsome stability” value is listed as “stable” and the intrinsic clearance (CLint scaled) was below 20 mL/min/kg. For the same molecule, in series [2], the “Mouse liver microsome stability” value is on record as “modestly stable” and the intrinsic metabolic clearance (CLint scaled) came to 158 mL/min/kg. For the same molecule, the clearance (commonly the rate of elimination divided by the concentration) in the series “In vivo rat cassette PK” was 116 mL/min/kg.
In the case of `FC(F)(F)c1cccc(COC2CCN(Cc3cn4ccccc4n3)CC2)c1` [Compound 9c], the values for the CLint scaled in [1] and in series [2] were 44.6 mL/min/kg and 310 mL/min/kg, respectively.
In the case of `Fc1cc(COC2CCN(Cc3cn4ccccc4n3)CC2)ccc1Cl` [Compound 9d], the intrinsic clearance (CLint scaled) stood at 44.1 mL/min/kg in series [1] and 96.8 mL/min/kg in series [2]. The clearance in the series “In vivo rat cassette PK” was 134 mL/min/kg.
Take `Fc1cc(COC2CCN(Cc3ncc4ccccn34)CC2)ccc1Cl` [Compound 9e]: in series [1], the “Human liver microsome stability” value is “not as stable” and the CLint scaled is 212 mL/min/kg. Besides, in [2], the “Mouse liver microsome stability” value is on record as “not as stable” and the CLint scaled turned out to be 917 mL/min/kg.
Regarding `Fc1cccc(COC2CCN(Cc3ncn4ccccc34)CC2)c1` [Compound 9h], in series [1], the “Human liver microsome stability” value is reported as “not as stable” and the intrinsic clearance (CLint scaled) is 340 mL/min/kg. Besides, in [2], the “Mouse liver microsome stability” value is “not as stable” and the intrinsic metabolic clearance (CLint scaled) is 1260 mL/min/kg.
For the molecule `Cc1nc(CN2CCC(OCc3cccc(C(F)(F)F)c3)CC2)c2ccccn12` [Compound 9i], the CLint scaled in [1] was found to be 85.3 mL/min/kg; in series [2], 272 mL/min/kg.
For `Cc1nc(CN2CCC(OCc3ccc(Cl)c(F)c3)CC2)c2ccccn12` [Compound 9j], in that order: 114 mL/min/kg and 140 mL/min/kg.
With `Fc1cc(COC2CCN(Cc3ccc4[nH]cnc4c3)CC2)ccc1Cl` [Compound 9l], the intrinsic metabolic clearance (CLint scaled) in series [1] turned out to be 48.3 mL/min/kg; in series [2], 90.4 mL/min/kg. Besides, in “In vivo rat cassette PK”, the clearance came to 199 mL/min/kg.
`FC(F)(F)c1cccc(COC2CCN(Cc3ccc4[nH]cnc4c3)CC2)c1` [Compound 9m]: the CLint scaled is 32.9 mL/min/kg in series [1] and 76.4 mL/min/kg in series [2].
With `Fc1ccc(COC2CCN(Cc3ccc4[nH]cnc4c3)CC2)cc1F` [Compound 9n], the values for the CLint scaled in series [1] and in series [2] were below 20 mL/min/kg and 93.9 mL/min/kg, respectively. For the same molecule, the clearance in the series “In vivo rat cassette PK” was 235 mL/min/kg.
As to `Cn1cnc2cc(CN3CCC(OCc4cccc(C(F)(F)F)c4)CC3)ccc21` [Compound 9p], the figures for the CLint scaled in [1] and in [2] were 63.3 mL/min/kg and 85.2 mL/min/kg, respectively. This molecule also had a clearance in “In vivo rat cassette PK” of 107 mL/min/kg.
`Cn1ncc2cc(CN3CCC(OCc4ccc(F)c(F)c4)CC3)ccc21` [Compound 9u] showed a CLint scaled in [2] of 104 mL/min/kg. The clearance in “In vivo rat cassette PK” was 140 mL/min/kg.
Turning to `Cn1ncc2cc(CN3CCC(OCc4ccc(Cl)c(F)c4)CC3)ccc21` [Compound 9v], the figures for the intrinsic metabolic clearance (CLint scaled) in series [1] and in series [2] were 42.7 mL/min/kg and 85.3 mL/min/kg, respectively.
As to `Cn1ncc2cc(CN3CCC(OCc4cccc(C(F)(F)F)c4)CC3)ccc21` [Compound 9w], the CLint scaled in series [1] is 63.3 mL/min/kg; in [2], 85.2 mL/min/kg.
In the case of `Fc1ccc(COC2CCN(Cc3cc4ccc(Cl)cc4[nH]3)CC2)cc1F` [Compound 9y], the values for the CLint scaled in series [1] and in series [2] were 23.5 mL/min/kg and 83.2 mL/min/kg, respectively. This molecule returned a C0 in “In vivo rat cassette PK” of 36.9 ng/mL.
For `FC(F)(F)c1cccc(COC2CCN(Cc3cc4ccc(Cl)cc4[nH]3)CC2)c1` [Compound 9z], the CLint scaled amounted to 26.9 mL/min/kg in series [1] and 71.5 mL/min/kg in series [2].
As for `Cc1c(Cl)cccc1NC(=O)CN1CCC(OCc2ccc(F)c(F)c2)CC1` [Compound 11a], in series [4], the “Selectivity” value was “selective for D4”. In [1], the intrinsic clearance (CLint scaled) was 145 mL/min/kg. Moreover, in series [2], the intrinsic clearance (CLint scaled) was determined as 287 mL/min/kg. In addition, in “In vivo rat cassette PK”, the C0 came to 91 ng/mL and the clearance was determined as 22 mL/min/kg.
Turning to `Cc1cc(NC(=O)CN2CCC(OCc3ccc(F)c(F)c3)CC2)ccc1F` [Compound 11d], the “Selectivity” value in series [4] is listed as “selective for D4”. Also, in series [1], the “Human liver microsome stability” value was “moderately stable” and the CLint scaled amounted to 49.5 mL/min/kg. In addition, in [2], the “Mouse liver microsome stability” value is recorded as “moderately stable” and the intrinsic metabolic clearance (CLint scaled) came to 306 mL/min/kg. The “Mouse plasma stability” value in “Mouse plasma stability” is “not stable”. Also, the “Plasma stability (footnote symbol in mPPB column)” value in the series “Mouse plasma stability” (mouse plasma) is given as “c”.
